Experimental data from ChEMBL document CHEMBL1671644, “Inhibition of human immunodeficiency virus type 1 infection by the candidate microbicide dapivirine, a nonnucleoside reverse transcriptase inhibitor” (Antimicrob Agents Chemother, 2009).

What was measured:
[1] = system: Human immunodeficiency virus 1; assay: Antiviral activity against HIV-1 subtype CRF02_AG V022825 infected in human MT4 cells assessed as inhibition of viral replication relative to HIV-1 3B; format: functional
Outline: (§1)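 MT-4 cells (3 x 10^4/well) infected with site-directed mutants or recombinant clinical isolates (200 TCID50/well) with drug, cultured 3 to 5 days. Viability read by MTT colorimetric antivirogram assay. IC50 by nonlinear regression; fold change = IC50 for the test isolate / IC50 for wild-type HIV-1 IIIB tested in parallel (mean or median).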

[2] = system: Human immunodeficiency virus 1; assay: Antiviral activity against HIV-1 subtype CRF05_DF V022824 harboring NNRTI V106I mutant infected in human MT4 cells assessed as inhibition of viral replication relative to HIV-1 3B; format: functional; outline: as §1
[3] = system: Human immunodeficiency virus 1; assay: Antiviral activity against HIV-1 subtype CRF01_AE V022821 infected in human MT4 cells assessed as inhibition of viral replication relative to HIV-1 3B; format: functional
Outline: (§2)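 Recombinant clinical HIV-1 isolates (200 TCID50/well) were tested in MT-4 cells (3 x 10^4/well) over 3–5 days, with an MTT viability read-out. IC50 was fitted by nonlinear regression. Fold change is the isolate IC50 divided by the HIV-1IIIB IC50, tested in parallel.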

[4] = Toxicity against human cervical tissue explants at 1 mM after 24 hrs by MTT assay; conditions: 1000 µM
Outline: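 Uninfected ectocervical explants were exposed to drug for 2 or 24 h. Viability was measured by MTT reduction per milligram of tissue relative to unexposed explants, either immediately or after overnight culture. Three or four donors, triplicate.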

[5] = system: Human immunodeficiency virus 1; assay: Antiviral activity against HIV-1 Bal infected in 2 hrs 10000 nM compound pretreated human ectocervical explant tissue assessed as prolonged inhibition of viral infection post compound removal measured after 6 days post compound removal; format: functional
Outline: (§3)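 Ectocervical explants were exposed to drug (0.01–10 µM) for 2 or 24 h at 37°C and washed. They received HIV-1BaL (2 h) on day 0, 2, 4 or 6 after drug removal, with no drug present. Read-outs at 10 days post-exposure: explant p24 ELISA, tissue proviral DNA by qPCR, and p24 in migratory cell–PM-1 cocultures. Three donors (2 h) or two donors (24 h), triplicate.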

[6] = Cytotoxicity against human MT4 cells after 24 hrs by MTT assay; format: cell-based
[7] = system: Human immunodeficiency virus 1; assay: Antiviral activity against HIV-1 subtype CRF01_AE V029525 infected in human MT4 cells assessed as inhibition of viral replication relative to HIV-1 3B; format: functional; outline: as §2
[8] = Selectivity index, ratio of CC50 for human PM1 cells to IC50 for HIV-1 RF; format: functional
Outline: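 Selectivity index is CC50/IC50, using values determined in the same time period. CC50 was measured by MTT for TZM-bl and PM-1 cells and by trypan blue exclusion after 14 days for macrophages. Both were fitted by nonlinear regression.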

[9] = system: Human immunodeficiency virus 1; assay: Antiviral activity against HIV-1 SM058 harboring NNTRI 227L and 106A mutant infected in human MT4 cells assessed as inhibition of viral replication relative to HIV-1 3B; format: functional; outline: as §1
[10] = system: Human immunodeficiency virus 1; assay: Antiviral activity against HIV-1 subtype B V022814 infected in human MT4 cells assessed as inhibition of viral replication relative to HIV-1 3B; format: functional; outline: as §1
[11] = system: Human immunodeficiency virus 1; assay: Antiviral activity against HIV-1 subtype C V022829 infected in human MT4 cells assessed as inhibition of viral replication relative to HIV-1 3B; format: functional; outline: as §1
[12] = system: Human immunodeficiency virus 1; assay: Antiviral activity against HIV-1 subtype B V022809 infected in human MT4 cells assessed as inhibition of viral replication relative to HIV-1 3B; format: functional; outline: as §1
[13] = system: Human immunodeficiency virus 1; assay: Antiviral activity against HIV-1 subtype CRF01_AE V022820 infected in human MT4 cells assessed as inhibition of viral replication relative to HIV-1 3B; format: functional; outline: as §1
[14] = system: Human immunodeficiency virus 1; assay: Antiviral activity against HIV-1 subtype B V022807 infected in human MT4 cells assessed as inhibition of viral replication relative to HIV-1 3B; format: functional; outline: as §2
[15] = system: Human immunodeficiency virus 1; assay: Antiviral activity against HIV-1 Bal infected in 24 hrs 100 to 1000 nM compound pretreated human ectocervical explant tissue assessed as prolonged inhibition of viral infection post compound removal measured after 6 days post compound removal; format: functional; outline: as §3
[16] = system: Human immunodeficiency virus 1; assay: Antiviral activity against HIV-1 SM012 harboring NNTRI 108I mutant infected in human MT4 cells assessed as inhibition of viral replication relative to HIV-1 3B; format: functional; outline: as §1
[17] = system: Human immunodeficiency virus 1; assay: Antiviral activity against HIV-1 subtype C V022816 infected in human MT4 cells assessed as inhibition of viral replication relative to HIV-1 3B; format: functional; outline: as §2
[18] = system: Human immunodeficiency virus 1; assay: Antiviral activity against HIV-1 subtype CRF02_AG V022808 infected in human MT4 cells assessed as inhibition of viral replication relative to HIV-1 3B; format: functional; outline: as §1
[19] = system: Human immunodeficiency virus 1; assay: Antiviral activity against HIV-1 Bal infected in 24 hrs 10 nM compound pretreated human ectocervical explant tissue assessed as prolonged inhibition of viral infection post compound removal; format: functional; outline: as §3
[20] = system: Human immunodeficiency virus 1; assay: Antiviral activity against HIV-1 Bal infected in human monocyte derived macrophages after 14 days by p24 assay; conditions: Human immunodeficiency virus 1, Bal, 336 h
[21] = system: Human immunodeficiency virus 1; assay: Antiviral activity against HIV-1 SF162 infected in hu-SCID mouse assessed as protection from viral infection at 22.5 uM; format: functional; conditions: Human immunodeficiency virus 1, SF162 ISOLATE
[22] = system: Human immunodeficiency virus 1; assay: Antiviral activity against HIV-1 subtype B V022813 infected in human MT4 cells assessed as inhibition of viral replication relative to HIV-1 3B; format: functional; outline: as §1
[23] = system: Human immunodeficiency virus 1; assay: Antiviral activity against HIV-1 Bal infected in human PM1 cells assessed as inhibition of transmission of virus to premissive T cells; format: functional, organism-based; conditions: Human immunodeficiency virus 1, Bal
Outline: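 Explants were pretreated with drug for 1 h, then exposed to HIV-1BaL for 2 h with drug present and washed. Cells that migrated out overnight were washed and cocultured with PM-1 cells (4 x 10^4/well) for about 10 days. Transfer was read as p24 by ELISA in coculture supernatant (detection limit 300 pg/ml). Two donors, triplicate.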

[24] = system: Human immunodeficiency virus 1; assay: Antiviral activity against HIV-1 subtype B V022815 infected in human MT4 cells assessed as inhibition of viral replication relative to HIV-1 3B; format: functional; outline: as §2
[25] = system: Human immunodeficiency virus 1; assay: Antiviral activity against HIV-1 Bal infected in 24 hrs 100 to 1000 nM compound pretreated human ectocervical explant tissue assessed as prolonged inhibition of viral infection post compound removal measured after 2 days post compound removal; format: functional; outline: as §3
[26] = system: Human immunodeficiency virus 1; assay: Antiviral activity against HIV-1 Bal infected in human TZM-bl cells after 24 hrs by luciferase reporter gene assay; format: functional, organism-based; conditions: Human immunodeficiency virus 1, Bal
Outline: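 TZM-bl cells (5 x 10^4/well), cultured overnight, pretreated with drug 1 h, then infected with HIV-1 BaL (200 TCID50/ml). After 24 h, cells washed and lysed and luciferase read. Drug-treated wells compared with untreated controls; IC50 (infection at 50% of drug-free control) by nonlinear regression.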

[27] = system: Human immunodeficiency virus 1; assay: Antiviral activity against HIV-1 subtype H V022827 harboring NNRTI V179I mutant infected in human MT4 cells assessed as inhibition of viral replication relative to HIV-1 3B; format: functional; outline: as §1

Compound: Cc1cc(C)c(Nc2ccnc(Nc3ccc(C#N)cc3)n2)c(C)c1 [DAPIVIRINE]
- Ratio IC50 [1]: 0.8
- Ratio IC50 [2]: 0.7
- Ratio IC50 [3]: 1.7
- Activity [4]: Non-toxic
- inhibition (INH) [5]: 80%
- CC50 at 24 h [6]: 2150 nM
- Ratio IC50 [7]: 2.6
- Selectivity Index [8]: 4583
- Ratio IC50 [9]: 8
- Ratio IC50 [10]: 0.8
- Ratio IC50 [11]: 1
- Ratio IC50 [12]: 1.5
- Ratio IC50 [13]: 0.9
- Ratio IC50 [14]: 1.1
- inhibition (INH) [15]: 90%
- Ratio IC50 [16]: 1
- Ratio IC50 [17]: 1.8
- Ratio IC50 [18]: 1
- inhibition (INH) [19]: 90%
- IC50 [20]: 2.4 nM
- inhibition in vivo at 22.5 µM [21]: 78.6%
- Ratio IC50 [22]: 0.7
- IC50 [23]: 0.1 nM
- Ratio IC50 [24]: 2.2
- inhibition (INH) [25]: 90%
- IC50 [26]: 1.46 nM
- IC90 [26]: 10.2 nM
- Ratio IC50 [27]: 0.9
